# Screening results from PubChem BioAssay.
# Most compounds without a hit are left out; they make up all but 1.6% or so of the library.
# PKA-R1A act = activators of PKA-R1A complex; P00514+P68181; PKA-R1A dissociation, Cy5-IP20 fluorescence polarization; scaled: DMSO 0%, 113 µM cGMP 100%; activation, % at 11.4 µM; 0.083% of 340,000 active; AID 504707;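 active = percent activation above the mean of all tested compounds plus 3 SD, cut at about 19% in these data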;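 also: higher means more PKAc released from R1A so a rise in polarization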
# ATG4B inh = inhibitors of human ATG4B cysteine protease. ATG4B cleavage of LC3-PLA2, NBD-HPC fluorescence, 1 h. inhibition, % at 8.33 µM. AID 504462. 0.51% of 340,000 active. Q9Y4P1; in the data active = inhibition above about 40%
# Target sequence (Q9Y4P1 whole entry, looked up): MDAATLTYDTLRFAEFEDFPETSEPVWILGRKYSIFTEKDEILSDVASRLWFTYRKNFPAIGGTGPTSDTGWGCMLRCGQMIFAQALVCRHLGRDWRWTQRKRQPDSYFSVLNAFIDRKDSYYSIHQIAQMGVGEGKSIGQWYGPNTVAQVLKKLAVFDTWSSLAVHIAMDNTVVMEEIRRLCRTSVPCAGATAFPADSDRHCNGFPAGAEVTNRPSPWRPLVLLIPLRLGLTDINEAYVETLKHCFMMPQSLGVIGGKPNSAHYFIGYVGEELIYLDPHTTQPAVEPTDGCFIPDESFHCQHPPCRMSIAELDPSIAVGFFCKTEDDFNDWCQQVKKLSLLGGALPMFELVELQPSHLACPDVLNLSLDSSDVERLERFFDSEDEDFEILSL
# PKA-R2B act = activates the human PKA-R2B holoenzyme complex; P22694+P31323; PKA-R2B holoenzyme dissociation, Cy5-IP20 fluorescence polarization; R2B truncated from residue 108, S112A mutant; 0% DMSO only, 100% 113 µM cGMP; activation, % at 11.4 µM; 0.079% of 340,000 active; AID 504700;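 active = activation above a cutoff set at the mean over all compounds plus 3 SD, cut at about 18% in these data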;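 also: higher means more holoenzyme dissociation and a rise in polarization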
# T cell HTS = T cell immune modulation candidate; 2C CD8+ T cell-vesicle binding, flow cytometry; hits give low values; response (vesicle binding), % at 7 µM; 0.068% of 330,000 active;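 active = response, share of CD8 T cells binding vesicles, and their 90th percentile fluorescence all below set limits, cut at about 80% in these data, passing the limit was not always enough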;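 also: values below 100% mean blocked vesicle binding to the CD8+ T cells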
#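 Material: 2C TCR transgenic mouse naive CD8+ T cells, MACS-purified. Also added: QL9-charged Drosophila Ld/ICAM-1/B7-1 vesicles. Timing: binding 1.5 h at 37 °C. Measured by: high-throughput flow cytometry with anti-B7-1 and anti-CD8 staining. Read-out: percent CD8+ FL2 mean versus row control. Controls: Unloaded micro-vesicles (low), QL9 vesicles with 0.7% DMSO (high).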
# HKDC1 inh = inhibitors of human hexokinase HKDC1; recombinant HKDC1, G6PDH/diaphorase resazurin coupled fluorescence; 0.16% of 340,000 active; inhibition, % at 20 µM; Q2TB90;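 active = inhibition above about 35% when tested at 20 µM, limit read from the data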;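 also: plate controls were DMSO wells with enzyme for no effect and DMSO wells lacking enzyme for full effect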
#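 Test system: Recombinant HKDC1 (HK5) hexokinase enzyme, produced in-house | Input: HKDC1 at 5 µg/mL | Buffer or medium: Tris pH 8.0 buffer with MgCl2, Tween-20, BSA, BME | Schedule: 90 min reaction incubation at room temperature, dark | Technique: Resazurin-to-resorufin fluorescence via G6PDH and diaphorase coupling, 525/613 nm | Controls: DMSO wells with and without enzyme mix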
# PfG6PD inh = PfG6PD (Plasmodium falciparum) enzyme inhibition; PfGluPho enzyme, NADPH resazurin-diaphorase fluorescence; inhibition, % at 20 µM; 0.78% of 350,000 active; AID 504690;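 active = inhibition reaching at least a set limit at 20 µM in the primary screen, cut at about 59% in these data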;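 also: 0% = DMSO wells with substrate and 100% = DMSO wells lacking glucose-6-phosphate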
# Active calls of the source: *; i = inactive; . = not tested or not shown.
SMILES,PKA-R1A act,ATG4B inh,PKA-R2B act,T cell HTS,HKDC1 inh,PfG6PD inh
NNC(=O)c1cc2sccc2s1,-7,0,5,146,4,-7
O=C(COC(=O)c1ccc(S(=O)(=O)N2CCOCC2)cc1)Nc1ccccc1OC(F)F,-8,-3,-9,0.0*,0,-6
NS(=O)(=O)c1cc(C(=O)OCC(=O)N2CCc3ccccc3C2)ccc1Cl,-10,0,1,265,-5,-15
Cc1ccc([C@@H]2CC(=O)[C@@H]3CN(S(=O)(=O)c4ccc(C)cc4)[C@H](c4cccc(Cl)c4)C[C@@H]3N2S(=O)(=O)c2ccc(Cl)cc2)cc1,7,.,-6,.,.,6
COc1ccc(NC(=O)CN(C)C(=O)CCCc2nc3ccccc3c(=O)[nH]2)cc1,-4,0,-5,854,-5,13
NC(=O)c1nc(C(=O)N2CCN(c3ccccc3)CC2)c2ccccc2n1,2,3,-10,448,-3,-28
CCN(C[C@H]1N[C@@](CC)(C(=O)OC)[C@H]2C(=O)N(Cc3ccccc3)C(=O)[C@@H]12)C(=O)COc1ccccc1,-4,-1,-6,318,-2,-17
Cc1ccc(C2C3=C(CC(C)(C)CC3=O)NC3=C2C(=O)c2ccccc23)cc1 (stereo not drawn),5,7,-10,317,16,36
COC(=O)Oc1nsnc1N1CCOCC1,6,-1,-9,88,-25,61*
CCN1CCc2nc(N)sc2C1,0,3,-9,296,-5,62*
C#CCOCCOCCOCCNc1nc(N2CCN(C(=O)CCCCCCCCCCNC(=O)Cn3cc(CCCCCN)nn3)CC2)nc(N2CCN(C(=O)CCCCCCCCCCNC(=O)[C@H]([C@@H](C)CC)n3cc(CCCCCN)nn3)CC2)n1,11,20,-1,187,-14,66*
Oc1ccc(N2CCN(c3ncnc4sc5c(c34)CCC5)CC2)cc1,1,2,-6,248,6,62*
O=C1CC(c2nc3ccccc3[nH]2)CN1Cc1ccccc1 (stereo not drawn),1,-14,2,47*,-5,1
CCCCOC(=O)C1=C(C)N(C)C(=O)NC1c1cc2c(cc1Br)OCO2 (stereo not drawn),-5,.,0,.,.,-7
Cc1ccc(NCCCn2cnc3c(OCc4ccccc4)ncnc32)cc1C,9,3,-1,.,4,29
CC(=O)OC(C)C1C2=C(C(=O)CC1(C)O)C(=O)c1c(ccc(-c3ccc4c(c3O)C(=O)C3=C(C4=O)C(C(C)OC(C)=O)C(C)(O)CC3=O)c1O)C2=O (stereo not drawn),12,-4,-13,.,27,61*
O=C(O[C@@H]1OC2COC(=O)c3cc(O)c(O)c(O)c3-c3c(cc(O)c(O)c3O)C(=O)O[C@@H]([C@H]1O)[C@@H]2O)c1cc(O)c(O)c(O)c1,-7,14,3,391,7,111*
Clc1ccc(C2=NCCN2)cc1,6,2,-3,342,-4,4
CC(=O)Nc1ccc(C=NNc2ccc(S(=O)(=O)Nc3ccccc3C(=O)O)cc2[N+](=O)[O-])cc1,-7,11,-12,265,2,-26
CC[n+]1c(/C=C/N(C)c2ccccc2)n(-c2ccccc2)c2ccc(-c3nc4ccccc4s3)cc21,-9,0,-3,236,22,75*
Cc1nnc(Sc2cc(NCCCO)c([N+](=O)[O-])c3nonc23)s1,-8,-7,-8,.,22,77*
COc1ccc(OC2CCN(S(=O)(=O)c3ccc(C(C)=O)cc3)CC2)cc1,-11,1,3,238,-2,4
O=C(NC(=S)Nc1ccc(Cc2ccncc2)cc1)c1ccccc1Cl,-4,19,9,228,-7,8
O=C(COc1ccc(Cl)cc1[N+](=O)[O-])N1CCCCCC1,1,1,-10,31*,15,-8
CCOC(=O)c1c(O)c2cc(Cl)ccc2n(CC)c1=O,.,3,.,58*,-4,15
SMILES,PKA-R1A act,ATG4B inh,PKA-R2B act,T cell HTS,HKDC1 inh,PfG6PD inh
Cc1onc(-c2ccccc2)c1C(=O)Nc1ncc([N+](=O)[O-])s1,7,4,0,197,-1,-21
O=C(N/N=C/c1ccc(OCc2ccccc2)cc1)c1cccs1,11,-7,8,78*,-4,23
CCN(CC)c1ccc(NC(=O)C2=CC=CN3CCS(=O)(=O)N=C23)cc1,-12,-1,-12,0.0*,-3,10
CCOc1ccc(C(=O)CC(C(=O)O)N2CCCCC2)cc1 (stereo not drawn),-5,-12,19*,304,7,9
c1coc(-c2nc(-c3ccco3)c(-c3ccco3)nc2-c2ccco2)c1,15,39,3,690,68*,54
Cc1cc(C)n(C(=O)c2sc3cc(F)ccc3c2Cl)n1,.,.,.,0.0*,.,.
O=C(CSc1nc(-c2ccc(F)cc2)nc2c1Cc1ccccc1O2)Nc1cccc(C(=O)O)c1,0,6,-2,.,57*,-39
CSc1nc(N(CCO)CCO)c2sc3nc(-c4ccco4)c4c(c3c2n1)CCC4,-5,0,17,.,37*,40
O=C(/C=C(\O)c1ccc(Cl)cc1)C(=O)NNC(=O)C(O)(c1ccccc1)c1ccccc1,1,42*,12,44,5,-24
COc1ccc([N+](=O)[O-])cc1NC(=O)C(C)Sc1nc(-c2ccccc2)cs1 (stereo not drawn),-9,-10,-7,0.0*,-3,10
CCOC(=O)c1ccc(-n2nc(C)cc2C)cc1,-8,4,-1,475,-7,3
CCc1ccc(-c2ccc(C(=O)O)cc2)nc1,-10,-8,5,33*,1,-21
O=C(O)CC(C(=O)O)N1C(=O)/C(=C/c2ccc(-c3nc4ccccc4s3)o2)SC1=S (stereo not drawn),6,68*,-3,141,24,44
Nc1sc2c(c1C(=O)NC1CCS(=O)(=O)C1)CCCC2 (stereo not drawn),-8,-17,2,327,6,62*
CCn1cc(C(=O)N[C@H](C(=O)NCCO)C(C)C)c(=O)c2cc3c(cc21)OCO3,-3,1,2,220,2,-20
CN(C)c1ccc(N=Cc2nc(-c3ccccc3)oc2OC(=O)c2ccccc2)cc1,-14,-3,-7,5.7*,-10,11
COc1ccc(Cl)cc1S(=O)(=O)NCc1ccncc1,0,3,4,350,-5,-6
Cc1noc(C)c1CSc1nc2ccccc2c(=O)n1-c1ccccc1,-14,54*,6,313,6,0
COc1ccc(C(=O)N/N=C(\C)c2ccccn2)cc1OC,-2,-5,-4,779,-8,-14
Oc1cc2c(cc1C(c1ccc(Cl)c(Cl)c1)N1CCCC1)OCO2 (stereo not drawn),6,13,-5,.,20,62*
O=C1CCc2ccccc2N1,-4,-3,-5,584,-7,19
O=C1C=C(O)c2c(O)cc(O)c(O)c2C1=O,-9,0,-15,155,-1,4
COc1ccccc1N1CCN(c2nc(C)nc3c2oc2ccccc23)CC1,-21,45*,-3,142,5,11
